SMILES strings stand for the structures. In brackets after ≈: the same amount, converted by molar mass.

Here are results for one molecule from ChEMBL document CHEMBL1275591, “Cellular pharmacodynamics of the novel biaryloxazolidinone radezolid: studies with infected phagocytic and nonphagocytic cells, using Staphylococcus aureus, Staphylococcus epidermidis, Listeria monocytogenes, and Legionella pneumophila” (Antimicrob Agents Chemother, 2010).

The nature of series [1]: Ratio of drug level for cellular to extracellular region of Staphylococcus aureus infected human Calu3 cells at 4 mg/liter after 2 hrs. The settings on record: calu-3, 2 h. The format is ADME, cell-based. A digest of the protocol:
(§1)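 Cells were exposed to [14C]radezolid for 2 or 24 h. Cell-associated drug in lysates was measured by liquid scintillation counting (detection limit 0.003 mg/liter; linear 0.01–0.78 mg/liter). Content was normalised to cell protein (Lowry). It was converted to apparent cellular concentration at 5 μl per mg protein and expressed relative to the extracellular concentration.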

In series [2] the test system is Staphylococcus aureus. Briefly: Antimicrobial activity against linezolid-susceptible Staphylococcus aureus SA238 infected in THP1 cells assessed as log reduction in bacterial count after 24 hrs. It counts as functional, THP-1. A digest of the protocol:
(§2)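 Bacteria were phagocytosed by human THP-1 macrophage-like cells, then exposed to a range of drug concentrations for a fixed time: 24 h for S. aureus, S. epidermidis and L. monocytogenes, 48 h for L. pneumophila. Change in CFU versus the initial inoculum was fitted with a sigmoidal curve to give Emin, Emax (relative maximal efficacy), EC50 and static concentration (Cs).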

The subject of series [3] is Staphylococcus aureus. Briefly: Bacteriostatic activity against linezolid-resistant Staphylococcus aureus SA040L infected in THP1 cells after 24 hrs. The format is functional, THP-1. A digest of the protocol:
(§3)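 Human THP-1 myelomonocytic (macrophage-like) cells infected with S. aureus, then exposed 24 h to a range of antibiotic concentrations. CFU change was measured against the initial inoculum. A sigmoidal dose-response curve was fitted to give Emin, Emax and EC50, and the apparent static concentration (Cs) was taken from the fit.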

Series [4] has as its system Staphylococcus aureus. Nature of the series: Bacteriostatic activity against linezolid-resistant Staphylococcus aureus SA238L infected in Calu-3 cells after 24 hrs. The format is functional. A digest of the protocol:
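Adherent nonphagocytic cells were infected at 5 × 10^7 to 1 × 10^8 bacteria/ml with 2 h phagocytosis. Cells used: Calu-3 bronchial epithelium grown in uncoated flasks, neonatal foreskin keratinocytes on collagen-coated wells, primary human osteoblasts, and primary rat embryo fibroblasts. Antibiotic was then given over a concentration range for 24 h. Cs came from a sigmoidal fit of CFU change.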

Series [5] deals with Staphylococcus aureus. Briefly: Antimicrobial activity against linezolid-resistant Staphylococcus aureus SA238L infected in THP1 cells after 24 hrs. The format is functional, organism-based. The note with it: THP-1, 24 h. The method, boiled down: as §2
Series [6] deals with Staphylococcus aureus. Briefly: Antimicrobial activity against Staphylococcus aureus infected in THP1 cells after 24 hrs. The format is functional, organism-based. The note with it: THP-1, 24 h. A digest of the protocol: as §2
The test system of series [7] is Staphylococcus aureus. Briefly: Antimicrobial activity against hospital acquired methicillin-resistant, vancomycin resistant Staphylococcus aureus VRS2 after 24 hrs. The format is functional. The note with it: VRS2, 24 h.
A short description of series [8]: Ratio of drug level for cellular to extracellular region of Staphylococcus aureus infected human osteoblast at 4 mg/liter after 2 hrs. The format is ADME, cell-based. A digest of the protocol:
as §1

In series [9] the test system is Staphylococcus aureus. Briefly: Antimicrobial activity against linezolid-susceptible Staphylococcus aureus ATCC 33591 infected in THP1 cells after 24 hrs. The format is functional, organism-based. The settings on record: ATCC 33591, THP-1, 24 h. A digest of the protocol:
as §2

Series [10] relates to Staphylococcus aureus. Briefly: Bacteriostatic activity against linezolid-susceptible Staphylococcus aureus SA238 infected in THP1 cells after 24 hrs. The format is functional, THP-1. A digest of the protocol:
as §3

In the next series the test system is Listeria monocytogenes. Briefly: Bacteriostatic activity against Listeria monocytogenes EGD infected in THP1 cells after 24 hrs. It counts as functional, THP-1. The method, boiled down: as §2
Series [11] has as its system Staphylococcus aureus. Nature of the series: Bacteriostatic activity against linezolid-resistant Staphylococcus aureus SA238L infected in HUVEC cells after 24 hrs. The format is functional. The method, boiled down: (§4)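 HUVEC were grown in endothelial growth medium on gelatin-treated flasks. They were infected with 2 × 10^6 bacteria/ml for 1 h phagocytosis, then exposed 24 h to graded antibiotic concentrations. CFU change from the initial inoculum was fitted to a sigmoidal curve to obtain the static concentration (Cs).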

The nature of series [12]: Ratio of drug level for cellular to extracellular region of Staphylococcus aureus infected human keratinocyte at 4 mg/liter after 2 hrs. It counts as ADME, cell-based. The method, boiled down:
as §1

The nature of series [13]: Ratio of drug level for cellular to extracellular region of Staphylococcus aureus infected human osteoblast at 4 mg/liter after 24 hrs. It counts as ADME, cell-based. The method, boiled down:
as §1

The subject of series [14] is Staphylococcus aureus. Nature of the series: Antimicrobial activity against linezolid-susceptible Staphylococcus aureus SA040 infected in THP1 cells assessed as log reduction in bacterial count after 24 hrs. It counts as functional, THP-1. A digest of the protocol:
as §2

For series [15], the system named is Staphylococcus aureus. Nature of the series: Bacteriostatic activity against linezolid-susceptible Staphylococcus aureus SA238 infected in HUVEC cells after 24 hrs. It counts as functional. The method, boiled down:
as §4

Series [16] deals with Staphylococcus aureus. Briefly: Antimicrobial activity against linezolid-susceptible Staphylococcus aureus NRS384 infected in THP1 cells assessed as log reduction in bacterial count after 24 hrs. It counts as functional, THP-1. A digest of the protocol: as §2

On to `CC(=O)NC[C@H]1CN(c2ccc(-c3ccc(CNCc4cnn[nH]4)cc3)c(F)c2)C(=O)O1` [RADEZOLID], for which the Ratio in [1] is given as 8.5; in series [8] it was 9.8; in [12], 12.6; in series [13], 9.7. Besides, the log10cfu in the series with Staphylococcus aureus [2] is -0.79; in the series with Staphylococcus aureus [14] it was -0.96; in the series with Staphylococcus aureus [16] it was -0.61. The Activity with Staphylococcus aureus [3] was determined as 0.56 mg/L; with Staphylococcus aureus [4] it was 0.6 mg/L; in the series with Staphylococcus aureus [10], 0.56 mg/L; in the series on Listeria monocytogenes it was 0.43 mg/L; in the series on Staphylococcus aureus [11] it was 0.6 mg/L; with Staphylococcus aureus [15], 0.6 mg/L. Further, the concentration giving a half-maximal response (EC50) with Staphylococcus aureus [5] turned out to be 0.29 µg/mL (≈ 0.661 µM); in the series on Staphylococcus aureus [6] it was 0.24 µg/mL (≈ 0.547 µM); in the series on Staphylococcus aureus [9], 0.12 µg/mL (≈ 0.274 µM). The molecule also displayed an MIC against Staphylococcus aureus [7] of 2 µg/mL (≈ 4.56 µM).
